# PMC4824049 (Bioorganic & medicinal chemistry, 2015)
# “Also recorded” adds a separate entry of the source.
# Experiments:
# [1] = tested on: HUVECs; assay: Cytotoxicity assay; format: cell-based, human; details: normal primary cells
# Procedure, shortened: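 Pooled-donor HUVECs were grown on collagen-1-coated flasks in M200 with gentamycin, amphotericin B and low-serum growth supplement at 37 °C and 5% CO2, used at passage 5 or lower. Cells were seeded at 9,000/well for 24 h, then given ten-fold serial dilutions of test compound for 48 h. Plates were TCA-fixed and stained with 0.4% SRB for 30 min. Absorbance was read at 540 nm, normalised to 630 nm. GI50 came from at least two replicates, averaged over at least three experiments.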
# [2] = tested on: MDA-MB-231 breast cancer cells; assay: MDA-MB-231 cell migration assay; format: cell-based, human; details: 25 μM
# Procedure, shortened: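 MDA-MB-231 cells (DMEM, 10% FBS, gentamycin) were trypsinised at 80% confluence and counted. Each insert (8 µm pores, no Matrigel) received 50,000 cells in DMEM with 2% DMSO and test compound at 25 or 10 µM; the lower chamber held DMEM with 10% FBS as chemoattractant. E-64 served as positive control. After 24 h at 37 °C and 5% CO2, migrated cells were methanol-fixed and Diff-stained. Values were normalised to 2% DMSO vehicle, in triplicate.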
# [3] = biological target: T1, cathepsin L (Homo sapiens, UniProt P07711); assay: Cathepsin L reaction progress curves / reversibility; format: biochemical; details: separate experiments, Supplementary data
# Procedure, shortened: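 No pre-incubation. Test compound at final 10, 5, 1, 0.5, 0.1, 0.01 and 0.005 µM was mixed with Z-FR-AMC (final 10 µM), and the reaction was started by adding cathepsin L in assay buffer. AMC fluorescence (ex 355/em 460 nm) was read every 30 s for 50 min.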
# [4] = tested on: C3H mammary carcinoma; assay: Growth inhibition of C3H mammary carcinoma in CDF1 mice; format: in vivo; details: 20 mg/kg i.p., 5 daily treatments
# [5] = biological target: Human liver Cathepsin B (Homo sapiens, UniProt P07858); assay: Cathepsin B inhibition assay; format: biochemical
# Procedure, shortened: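 Human liver cathepsin B was pre-incubated with the test compound for 5 min at 37 °C, then Z-RR-AMC was added. Fluorescence (ex 355/em 460 nm) was read over 5 min at 37 °C. IC50 was fitted from triplicate experiments.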
# [6] = biological target: human liver cathepsin L (Homo sapiens, UniProt P07711); assay: Cathepsin L inhibition assay; format: biochemical; details: tested up to 10,000 nM
# [7] = E/Z isomerization in solution followed by 1H NMR; format: physicochemical; details: acetone, one week; isolated as Z isomer
# [8] = biological target: T1, cathepsin L; details: cited from earlier work
# T1 sequence (P07711 114-288 limits assumed): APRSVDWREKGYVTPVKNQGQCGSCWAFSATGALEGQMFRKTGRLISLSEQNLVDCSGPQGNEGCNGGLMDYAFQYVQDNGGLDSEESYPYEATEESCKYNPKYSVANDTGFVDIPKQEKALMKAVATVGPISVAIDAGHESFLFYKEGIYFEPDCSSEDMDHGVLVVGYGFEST
# T1 sequence (P07711 292-333 limits assumed): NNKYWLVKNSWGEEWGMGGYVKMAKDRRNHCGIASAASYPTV
# human liver cathepsin L, sequence (P07711 114-288 limits assumed): as the sequence (P07711 114-288 limits assumed) above
# human liver cathepsin L, sequence (P07711 292-333 limits assumed): as the sequence (P07711 292-333 limits assumed) above
smiles,measurement,setting,value
"NC(=S)N/N=C(\c1ccccc1)c1cccc(C(=O)c2ccccc2)c1 [Compound 1, 3-Benzoylbenzophenone thiosemicarbazone]",cytotoxicity toward HUVECs (in words),[1],low cytotoxicity; also recorded: very low cytotoxicity
same,increase in inhibition of migration compared with positive control E-64,[2],greater than 2 fold
same,reversibility of cathepsin L inhibition,[3],slowly reversible
same,tumor growth delay (in words),[4]; C3H mammary carcinoma in CDF1 mice,"showed efficacy in tumor growth delay; also recorded: modest, statistically relevant efficacy in tumor growth delay; also recorded: delayed growth in vivo"
same,tolerability in mouse model,[4]; CDF1 mice bearing C3H mammary carcinoma,well-tolerated
"NC(=S)N/N=C(\c1ccc(F)cc1)c1cccc(C(=O)c2ccc(F)cc2)c1 [Compound 8, 1,3-Bis(4-fluorobenzoyl)benzene thiosemicarbazone]",cytotoxicity toward HUVECs (in words),[1],low cytotoxicity; also recorded: very low cytotoxicity
"NC(=S)N/N=C(\c1ccc(Br)cc1)c1cccc(/C(=N/NC(N)=S)c2ccc(Br)cc2)c1 [Compound 10, 1,3-Bis(4-bromobenzoyl)benzene bis-thiosemicarbazone]",activity against cathepsin B (in words),[5],inactive
same,activity against cathepsin L (in words),[6],no activity
"CC(C)Oc1ccc(C(=O)c2cccc(/C(=N/NC(N)=S)c3ccc(OC(C)C)cc3)c2)cc1 [Compound 14, 1,3-Bis(4-isopropoxybenzoyl)benzene thiosemicarbazone]",activity against cathepsin L (in words),[6],inactive
"NC(=S)N/N=C(\c1cccc(O)c1)c1cc(Br)cc(C(=O)c2cccc(O)c2)c1 [Compound 31, 1,3-Bis(3-hydroxybenzoyl)-5-bromobenzene thiosemicarbazone]",cytotoxicity toward HUVECs (in words),[1],very low cytotoxicity
"NC(=S)N/N=C(\c1cc(Br)cc(C(=O)c2ccccc2F)c1)c1ccccc1F [Compound 32, 1,3-Bis(2-fluorobenzoyl)-5-bromobenzene thiosemicarbazone]",isomerization on standing in solution,[7],did not isomerize
same,cytotoxicity toward HUVECs (in words),[1],low cytotoxicity; also recorded: very low cytotoxicity
same,reversibility of cathepsin L inhibition,[3],slowly reversible
"NC(=S)NN=C(c1cccc(O)c1)c1cccc(Br)c1 [X, (3-bromo-3′-hydroxybenzophenone) thiosemicarbazone]",kinetic analysis of cathepsin L inhibition,[8],time-dependent and slowly reversible
